Consider 27 molecules from ChEMBL document CHEMBL4257500, “Design, synthesis and antimycobacterial activity of hybrid molecules combining pyrazinamide with a 4-phenylthiazol-2-amine scaffold” (Medchemcomm, 2018).

Values after ≈ are worked out from the molar mass of the structure shown.

Data set [1] concerns Mycobacterium tuberculosis. Kind of data set: Antimycobacterial activity against Mycobacterium tuberculosis H37Rv ATCC 27294 incubated in dark for 5 days by Alamar Blue assay. It is filed as functional. Conditions: H37Rv ATCC 27294, 120 h. Put shortly:
(§1)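 Middlebrook 7H9 broth with 0.4% glycerol and 10% OADC, pH 6.6. Compounds in DMSO, final 100–1.56 µg/mL by twofold steps. Inoculum 0.5–1.0 McFarland in saline, diluted 10⁻¹. Static incubation at 37 °C, dark, humid, 5 days. Alamar Blue (resazurin/Tween 80) added, read after 24 h. MIC = lowest concentration preventing the blue-to-pink change by eye; turbidity also inspected. Isoniazid control.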

Data set [2] concerns Mycobacterium kansasii. Kind of data set: Antimycobacterial activity against Mycobacterium kansasii Hauduroy ATCC 12478 incubated in dark for 5 days by Alamar Blue assay. It is filed as functional, Mycobacterium kansasii ATCC 12478. Conditions: 120 h.
Data set [3] relates to Mycobacterium avium. Kind of data set: Antimycobacterial activity against Mycobacterium avium subsp. avium Chester ATCC 15769 incubated in dark for 5 days by Alamar Blue assay. The data set is classed as functional. Conditions: Chester ATCC 15769, 120 h. The procedure, abridged:
as §1

Data set [4] concerns Mycolicibacterium smegmatis. Description: Antimycobacterial activity against Mycobacterium smegmatis ATCC 607 incubated in dark for 48 hrs by resazurin assay. Conditions: ATCC 607, 48 h. The data set is classed as functional. The procedure, abridged:
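Broth microdilution in Middlebrook 7H9 with glycerol and OADC, pH 6.6. Inoculum 0.5–1.0 McFarland, diluted 1:20 in broth. Compounds in DMSO by binary dilution, final 3.91–500 µg/mL; DMSO ≤2.5% v/v. Sealed plates kept dark, 37 °C, no agitation. After 48 h, 0.01% resazurin added; read after a further 2.5 h. Run in duplicate.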

The nature of data set [5]: Solubility of compound in DMSO at 15 mg at 55 to 80 degC. It is filed as physicochemical.
The nature of data set [6]: Solubility of compound in DMSO at 15 mg at room temperature. The data set is classed as physicochemical.
In data set [7] the test system is Mycobacterium tuberculosis. Description: Antimycobacterial activity against Mycobacterium tuberculosis H37Rv assessed as growth inhibition at 6.25 ug/ml by BACTEC 460 radiometric assay relative to control. Conditions: read-out: GI. The data set is classed as functional.
For data set [8], the system named is HepG2. Description: Cytotoxicity against human HepG2 cells assessed as decrease in cell viability after 24 hrs by MTS assay. It is filed as cell-based. Conditions: HepG2, 24 h. Put shortly: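 HepG2 (passage 32–34) seeded at 1×10^4 cells/well and treated 24 h later. Compounds in DMSO, 0.1–1000 µM depending on solubility; DMSO ≤1%. Triplicates at 37 °C, 5% CO2 for 24 h. MTS reagent (CellTiter 96 AQueous One) for 2 h, absorbance at 490 nm. IC50 by nonlinear regression of absorbance relative to untreated cells.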

Data set [9] is described as follows: Selectivity index, ratio of IC50 for human HepG2 cells to MIC for Mycobacterium tuberculosis H37Rv ATCC 27294. It is filed as toxicity. Conditions: read-out: Selectivity Index. The procedure, abridged:
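SI = HepG2 IC50 / Mtb H37Rv MIC, with MIC converted to µM (µg/mL ÷ MW). HepG2 cells (passage 32–34) seeded at 1×10^4 per well. Treated after 24 h with 0.1–1000 µM depending on solubility, DMSO ≤1%, triplicates, 37 °C, 5% CO2, 24 h. Viability read by MTS-type reagent at 490 nm after 2 h. IC50 from nonlinear regression.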

The test system of data set [10] is HepG2. Description: Cytotoxicity against human HepG2 cells assessed as decrease in cell viability after 24 hrs by CellTox green assay. The data set is classed as cell-based. Conditions: HepG2, 24 h. Put shortly:
(§2)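 HepG2 seeded at 1×10^4 cells/well, dosed the next day with compounds in DMSO at 0.1–500 µM; DMSO ≤1%. Triplicates at 37 °C, 5% CO2. CellTox Green reagent added after 24 h exposure, 15 min at room temperature, fluorescence Ex 485/Em 520 nm. Reading repeated 24 h later for the 48 h value. IC50 by nonlinear regression against untreated control.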

Data set [11] relates to HepG2. Description: Cytotoxicity against human HepG2 cells assessed as decrease in cell viability after 48 hrs by CellTox green assay. The data set is classed as cell-based. Conditions: HepG2, 48 h. Put shortly: as §2

For `O=C(Nc1nc(-c2ccccc2)cs1)c1cnc(Cl)cn1`, the minimum inhibitory concentration (MIC) in data set [1] is more than 100 µg/mL; in data set [2], more than 100 µg/mL; in data set [3], more than 100 µg/mL; in data set [4], more than 500 µg/mL. In addition, the solubility entry in data set [5] is “Soluble”.
In the case of `O=C(Nc1nc(-c2ccc(Cl)cc2)cs1)c1cnccn1`, the MIC was more than 12.5 µg/mL in [1], more than 12.5 µg/mL in [2], more than 12.5 µg/mL in [3] and 62.5 µg/mL (≈ 197 µM) in [4]. Also, the solubility entry in data set [6] is “Insoluble”.
Take `O=C(Nc1nccs1)c1cncc(Cl)n1`: the inhibition of growth at 6.25 µg/mL in [7] lay within 15 to 65%.
On the same count and under the same terms, the same measure for `Cc1cnc(NC(=O)c2cnc(C(C)(C)C)c(Cl)n2)s1`: 15 to 65%.
On the same count and under the same terms, as for `Cc1cnc(NC(=O)c2cncc(Cl)n2)s1`, the figure is 15 to 65%.
In the case of `COc1ccc(-c2csc(NC(=O)c3cnc(Cl)cn3)n2)cc1`, the MIC is 4.5 µM in [1], more than 50 µg/mL in [2], more than 50 µg/mL in [3] and more than 500 µg/mL in data set [4]. The solubility entry in [5] was “Soluble”. Further, the IC50 in data set [8] was more than 75 µM. Also, the selectivity ratio in data set [9] was more than 16.7.
With `O=C(Nc1nc(-c2ccccn2)cs1)c1cnc(Cl)cn1`, the MIC in data set [1] is more than 50 µg/mL; in data set [2] it was more than 50 µg/mL; in data set [3], more than 50 µg/mL; in data set [4], more than 125 µg/mL. Also, the solubility entry in [5] was “Soluble”.
Regarding `COc1ccc(-c2csc(NC(=O)c3cnccn3)n2)cc1OC`, the MIC in data set [1] was more than 50 µg/mL; in [2], more than 50 µg/mL; in data set [3] it was more than 50 µg/mL; in [4], more than 125 µg/mL. Further, the solubility entry in [6] is listed as “Soluble”.
As for `O=C(Nc1nc(-c2ccccc2)cs1)c1cncc(Cl)n1`, the minimum inhibitory concentration (MIC) was more than 50 µg/mL in data set [1], more than 50 µg/mL in data set [2] and more than 500 µg/mL in data set [4]. In data set [5], the solubility result is reported as “Soluble”.
In the case of `COc1ccc(-c2csc(NC(=O)c3cnc(Cl)cn3)n2)cc1OC`, the minimal inhibitory concentration (MIC) in [1] was more than 12.5 µg/mL; in [2], more than 12.5 µg/mL; in data set [3] it was more than 12.5 µg/mL; in data set [4], more than 250 µg/mL. Besides, the solubility result in data set [6] is given as “Insoluble”.
On to `O=C(Nc1nc(-c2ccccn2)cs1)c1cncc(Cl)n1`, for which the MIC in data set [1] is more than 50 µg/mL; in data set [2], more than 50 µg/mL; in [3], more than 50 µg/mL; in data set [4] it was more than 125 µg/mL. For the same molecule, the solubility result in [5] is listed as “Soluble”.
`NNC(=O)c1ccncc1` [ISONIAZID]: the minimal inhibitory concentration (MIC) fell in the range of 0.1 to 0.2 µg/mL in data set [1], 12.5 to 25 µg/mL (≈ 91.1 to 182 µM) in data set [2], 6.25 to 12.5 µg/mL (≈ 45.6 to 91.1 µM) in data set [3] and 7.8 to 15.6 µg/mL (≈ 56.9 to 114 µM) in [4]. In data set [6], the solubility result was “Soluble”.
As to `O=C(O)c1cn(C2CC2)c2cc(N3CCNCC3)c(F)cc2c1=O` [CIPROFLOXACIN], the MIC was 0.098 to 0.195 µg/mL in [1], 0.098 to 0.195 µg/mL (≈ 0.296 to 0.589 µM) in data set [2], 0.098 to 0.195 µg/mL (≈ 0.296 to 0.589 µM) in [3] and 0.098 to 0.195 µg/mL (≈ 0.296 to 0.589 µM) in data set [4].
`CO[C@H]1/C=C/O[C@@]2(C)Oc3c(C)c(O)c4c(O)c(c(/C=N/N5CCN(C)CC5)c(O)c4c3C2=O)NC(=O)/C(C)=C\C=C\[C@H](C)[C@H](O)[C@@H](C)[C@@H](O)[C@@H](C)[C@H](OC(C)=O)[C@@H]1C` [RIFAMPIN]: the MIC in [1] fell in the range of 0.78 to 1.56 µg/mL; in data set [2] it was 0.78 to 1.56 µg/mL (≈ 0.948 to 1.9 µM); in data set [3] it was 0.78 to 1.56 µg/mL (≈ 0.948 to 1.9 µM); in data set [4], 0.78 to 1.56 µg/mL (≈ 0.948 to 1.9 µM).
In the case of `O=C(Nc1nc(-c2ccc(Cl)cc2)cs1)c1cncc(Cl)n1`, the MIC in data set [1] is more than 12.5 µg/mL; in data set [2], more than 12.5 µg/mL; in data set [3], more than 12.5 µg/mL; in data set [4], 62.5 µg/mL (≈ 178 µM). For the same molecule, the solubility entry in data set [6] is listed as “Soluble”.
As to `Cc1csc(NC(=O)c2cnc(C(C)(C)C)c(Cl)n2)n1`, the inhibition of growth at 6.25 µg/mL in [7] was in the range of 15 to 65%.
On to `COc1ccc(-c2csc(NC(=O)c3cnccn3)n2)cc1`, for which the MIC in data set [1] was more than 100 µg/mL; in data set [2], more than 100 µg/mL; in [3], more than 100 µg/mL; in data set [4] it was more than 250 µg/mL. The solubility result in [6] is given as “Soluble”.
Take `CC(C)(C)c1ncc(C(=O)Nc2nccs2)nc1Cl`: the inhibition of growth at 6.25 µg/mL in data set [7] lay within 15 to 65%.
In the case of `COc1ccc(-c2csc(NC(=O)c3cncc(Cl)n3)n2)cc1`, the minimal inhibitory concentration (MIC) in data set [1] was 4.5 µM; in data set [2] it was 12.5 µg/mL (≈ 36 µM); in data set [3] it was more than 12.5 µg/mL; in [4], 62.5 µg/mL (≈ 180 µM). The solubility entry in [6] is listed as “Insoluble”. For the same molecule, the IC50 in [8] is more than 25 µM. The selectivity ratio in [9] was more than 5.6.
As to `COc1ccc(-c2csc(NC(=O)c3cncc(Cl)n3)n2)cc1OC`, the MIC in data set [1] was 4.1 µM; in [2], more than 12.5 µg/mL; in data set [3], more than 12.5 µg/mL; in data set [4] it was more than 125 µg/mL. Further, in [6], the solubility result was “Insoluble”. For the same molecule, the IC50 in data set [8] was more than 25 µM. In data set [9], the selectivity ratio is more than 6.
For `O=C(Nc1nc(-c2ccccn2)cs1)c1cnccn1`, the minimal inhibitory concentration (MIC) in data set [1] was 22.1 µM; in [2], more than 50 µg/mL; in data set [3], more than 50 µg/mL; in data set [4] it was more than 125 µg/mL. In addition, the solubility entry in [5] is “Soluble”. The 50% inhibitory concentration (IC50) in [8] is more than 25 µM. The selectivity ratio in [9] was more than 1.1.
For `O=C(Nc1nc(-c2ccc(Cl)cc2)cs1)c1cnc(Cl)cn1`, the MIC was more than 50 µg/mL in data set [1], more than 50 µg/mL in [2], more than 50 µg/mL in data set [3] and more than 500 µg/mL in data set [4]. Further, in data set [6], the solubility result is given as “Soluble”.
Consider `O=C(Nc1nc(-c2ccc(F)cc2)cs1)c1cnc(Cl)cn1`, for which the minimum inhibitory concentration (MIC) was 9.4 µM in data set [1], 12.5 µg/mL (≈ 37.3 µM) in [2], more than 50 µg/mL in data set [3] and more than 500 µg/mL in [4]. Also, the solubility result in data set [6] is “Soluble”. For the same molecule, the 50% inhibitory concentration (IC50) in data set [8] was determined as 24.8 µM; in data set [10] it was 22.4 µM; in [11], 18.1 µM. Also, the selectivity ratio in data set [9] is 2.7.
As to `O=C(Nc1nc(-c2ccccc2)cs1)c1cnccn1`, the results for the minimum inhibitory concentration (MIC) in data set [1], in data set [2] and in data set [4] were more than 50 µg/mL, more than 50 µg/mL and more than 250 µg/mL, respectively. Besides, the solubility entry in data set [6] was “Soluble”.
With `O=C(Nc1nc(-c2ccc(F)cc2)cs1)c1cncc(Cl)n1`, the minimal inhibitory concentration (MIC) was 2.3 µM in data set [1], 0.78 µg/mL (≈ 2.33 µM) in data set [2], 0.78 µg/mL (≈ 2.33 µM) in data set [3] and more than 250 µg/mL in [4]. In addition, in data set [6], the solubility entry is on record as “Soluble”. Further, the half-maximal inhibitory concentration (IC50) in data set [8], in data set [10] and in data set [11] was more than 50 µM each time. Further, in data set [9], the selectivity ratio is more than 21.5.
Regarding `Cc1csc(NC(=O)c2cncc(Cl)n2)n1`, the inhibition of growth at 6.25 µg/mL in [7] was in the range of 15 to 65%.
As for `O=C(Nc1nc(-c2ccc(F)cc2)cs1)c1cnccn1`, the minimum inhibitory concentration (MIC) in data set [1] is more than 12.5 µg/mL; in data set [2], more than 12.5 µg/mL; in data set [3], more than 12.5 µg/mL; in data set [4] it was more than 250 µg/mL. Moreover, the solubility entry in data set [6] is “Insoluble”.
